Calls of active or inactive are those of the source. The rule behind the calls is not given here.
How the values were obtained:
[1] = molecular target: T1, C-C chemokine receptor type 2 (Homo sapiens, UniProt P41597); assay: Displacement of 0.1 nM [125I]CCL2 from human CCR2 expressing human U2OS cell membrane by scintillation spectrometry; type: cell membranes
Method in brief: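 U2OS–CCR2 membranes (15 μg) incubated 150 min at 37 °C with 0.1 nM 125I-CCL2 with or without competitor. Ki derived from IC50 by Cheng–Prusoff. Mean ± S.E.M. of at least 3 experiments in duplicate.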
Target sequence in this assay (P41597 whole entry): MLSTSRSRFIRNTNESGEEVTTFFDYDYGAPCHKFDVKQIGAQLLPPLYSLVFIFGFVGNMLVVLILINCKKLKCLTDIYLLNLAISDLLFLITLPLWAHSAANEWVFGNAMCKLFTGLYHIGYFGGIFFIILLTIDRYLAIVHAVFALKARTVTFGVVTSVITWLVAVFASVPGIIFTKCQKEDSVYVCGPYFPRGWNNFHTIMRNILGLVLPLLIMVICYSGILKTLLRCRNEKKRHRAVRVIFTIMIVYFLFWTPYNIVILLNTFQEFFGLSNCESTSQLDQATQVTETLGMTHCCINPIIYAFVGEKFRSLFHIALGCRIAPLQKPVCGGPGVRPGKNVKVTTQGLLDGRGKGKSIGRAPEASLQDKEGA

[2] = molecular target: T1, C-C chemokine receptor type 2; assay: Displacement of [3H]INCB3344 from human CCR2 receptor expressed in human U2OS cell membrane assessed as kinetic rate index at Ki by dual-point competition association assay relative to control; type: cell membranes
Method in brief: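 U2OS–CCR2 membranes (10 μg) incubated with 1.8 nM [3H]INCB3344 at 25 °C for 50 min (t1) or 240 min (t2). Unlabeled ligand was present at 1-fold its Ki from 125I-CCL2 displacement. KRI = specific binding at t1 divided by specific binding at t2.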
Target sequence in this assay (P41597 whole entry, looked up): as the sequence (P41597 whole entry) above

[3] = molecular target: T1, C-C chemokine receptor type 2; assay: Antagonist activity at human CCR2 expressing human U2OS cells assessed as inhibition of CCL2-induced G protein activation at 10 uM by [35S]GTPgammaS binding/scintillation spectrometry assay; type: functional, cell-based
Method in brief: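 Membranes (10 μg) in 50 mM Tris-HCl pH 7.4, 5 mM MgCl2, 100 mM NaCl, 1 mM EDTA, 0.05% BSA, 10 μM GDP, 10 μg saponin; 30 min preincubation with 10 μM antagonist at 25 °C, then 10 nM CCL2 for 30 min, then 0.3 nM [35S]GTPγS for 90 min. Stopped with ice-cold buffer, GF/B filtration, scintillation counting.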
Target sequence in this assay (P41597 whole entry, looked up): as the sequence (P41597 whole entry) above

[4] = Residence time of the compound
[5] = molecular target: T1, C-C chemokine receptor type 2; assay: Displacement of 0.1 nM [125I]CCL2 from human CCR2 expressing human U2OS cell membrane by scintillation spectrometry
Target sequence in this assay (P41597 whole entry, looked up): as the sequence (P41597 whole entry) above

SMILES | Ki [1] [nM] | Ratio [2] | inhibition [3] | Residence time [4] [min] | inhibition [5] [%] | Kd [1] [nM]
CC(C)[C@]1(C(=O)N2CCc3ccc(C(F)(F)F)cc3C2)CC[C@@H](NC2CCc3c(N)cccc32)C1 (stereo not given in full) | 4.6 | 0.7 | – | – | – | –
CC(C)[C@]1(C(=O)N2CCc3ccc(C(F)(F)F)cc3C2)CC[C@@H](NC2CCc3cc(-c4cccc(C#N)c4)ccc32)C1 (stereo not given in full) | 55 | 0.7 | – | – | – | –
CC(C)[C@]1(C(=O)N2CCc3ccc(C(F)(F)F)cc3C2)CC[C@@H](N[C@H]2C[C@H](C)c3cc(Br)ccc32)C1 | 4.6 | 1.2 | Active | 208 | – | –
CC(C)[C@]1(C(=O)N2CCc3ccc(C(F)(F)F)cc3C2)CC[C@@H](N[C@H]2C[C@@H](C)c3cc(Br)ccc32)C1 | 1.7 | 1.4 | Active | 588 | – | –
CC(C)[C@]1(C(=O)N2CCc3ccc(C(F)(F)F)cc3C2)CC[C@@H](NC2CCc3cc(C(F)(F)F)ccc32)C1 (stereo not given in full) | 13 | 1.4 | Active | 667 | – | –
CC(C)[C@]1(C(=O)N2CCc3ccc(C(F)(F)F)cc3C2)CC[C@@H](NC2CCc3ccc(C#N)cc32)C1 (stereo not given in full) | 13 | 0.6 | – | – | – | –
CC(C)[C@]1(C(=O)N2CCc3ccc(C(F)(F)F)cc3C2)CC[C@@H](NC2CCc3cc(-c4cccnc4)ccc32)C1 (stereo not given in full) | 10 | 0.7 | – | – | – | –
COc1ccc(-c2ccc3c(c2)CCC3N[C@@H]2CC[C@@](C(=O)N3CCc4ccc(C(F)(F)F)cc4C3)(C(C)C)C2)cc1 (stereo not given in full) | 75 | 0.9 | – | – | – | –
COc1cc2c(cc1Br)C(C)CC2N[C@@H]1CC[C@@](C(=O)N2CCc3ccc(C(F)(F)F)cc3C2)(C(C)C)C1 (stereo not given in full) | 13 | 1.5 | – | 238 | – | –
Cc1cccc(-c2ccc3c(c2)CCC3N[C@@H]2CC[C@@](C(=O)N3CCc4ccc(C(F)(F)F)cc4C3)(C(C)C)C2)c1 (stereo not given in full) | – | – | – | – | 24 | –
Cc1cccc2c1CCC2N[C@@H]1CC[C@@](C(=O)N2CCc3ccc(C(F)(F)F)cc3C2)(C(C)C)C1 (stereo not given in full) | 31 | 0.7 | – | – | – | –
COc1cc2c(cc1Br)CCC2N[C@@H]1CC[C@@](C(=O)N2CCc3ccc(C(F)(F)F)cc3C2)(C(C)C)C1 (stereo not given in full) | 4.5 | 1.3 | – | 323 | – | –
COc1ccccc1-c1ccc2c(c1)CCC2N[C@@H]1CC[C@@](C(=O)N2CCc3ccc(C(F)(F)F)cc3C2)(C(C)C)C1 (stereo not given in full) | – | – | – | – | 2 | –
CO[C@@H]1COCC[C@@H]1N[C@@H]1CC[C@@](C(=O)N2CCc3ncc(C(F)(F)F)cc3C2)(C(C)C)C1 [MK-0812] | 0.55 | – | – | 92 | – | 0.48
CC(C)[C@]1(C(=O)N2CCc3ccc(C(F)(F)F)cc3C2)CC[C@@H](NC2CCc3c(C#N)cccc32)C1 (stereo not given in full) | 15 | 0.6 | – | – | – | –
CC(C)[C@]1(C(=O)N2CCc3ccc(C(F)(F)F)cc3C2)CC[C@@H](NC2CCc3ccc(Cl)cc32)C1 (stereo not given in full) | 7.9 | 0.6 | – | – | – | –
CCOc1cncc(-c2ccc3c(c2)CCC3N[C@@H]2CC[C@@](C(=O)N3CCc4ccc(C(F)(F)F)cc4C3)(C(C)C)C2)c1 (stereo not given in full) | 10 | 0.5 | – | – | – | –
COc1cc2c(cc1OC)C(N[C@@H]1CC[C@@](C(=O)N3CCc4ccc(C(F)(F)F)cc4C3)(C(C)C)C1)CC2 (stereo not given in full) | 1.2 | 1 | – | 63 | – | –
CC1CC(N[C@@H]2CC[C@@](C(=O)N3CCc4ccc(C(F)(F)F)cc4C3)(C(C)C)C2)c2ccc(Br)cc21 (stereo not given in full) | 2 | 1.3 | – | 345 | – | –
Cc1ccccc1-c1ccc2c(c1)CCC2N[C@@H]1CC[C@@](C(=O)N2CCc3ccc(C(F)(F)F)cc3C2)(C(C)C)C1 (stereo not given in full) | – | – | – | – | 46 | –
CC(C)[C@]1(C(=O)N2CCc3ccc(C(F)(F)F)cc3C2)CC[C@@H](NC2CCc3cc(Br)ccc32)C1 (stereo not given in full) | 2.3 | 1.3 | – | 213 | – | –

SMILES | Ki [1] [nM] | Ratio [2] | inhibition [3] | Residence time [4] [min] | inhibition [5] [%] | Kd [1] [nM]
COc1cccc(-c2ccc3c(c2)CCC3N[C@@H]2CC[C@@](C(=O)N3CCc4ccc(C(F)(F)F)cc4C3)(C(C)C)C2)c1 (stereo not given in full) | 39 | 0.8 | – | – | – | –
COc1cncc(-c2ccc3c(c2)CCC3N[C@@H]2CC[C@@](C(=O)N3CCc4ccc(C(F)(F)F)cc4C3)(C(C)C)C2)c1 (stereo not given in full) | 41 | 0.8 | – | – | – | –
CCC1CC(N[C@@H]2CC[C@@](C(=O)N3CCc4ccc(C(F)(F)F)cc4C3)(C(C)C)C2)c2cc(OC)c(Br)cc21 (stereo not given in full) | 83 | 1.3 | – | 179 | – | –
CC(C)[C@]1(C(=O)N2CCc3ccc(C(F)(F)F)cc3C2)CC[C@@H](NC2CCc3cc(F)ccc32)C1 (stereo not given in full) | 4.9 | 0.9 | – | 55 | – | –
COc1cc(-c2ccc3c(c2)CCC3N[C@@H]2CC[C@@](C(=O)N3CCc4ccc(C(F)(F)F)cc4C3)(C(C)C)C2)ccn1 (stereo not given in full) | 23 | 0.6 | – | – | – | –
CC(C)[C@]1(C(=O)N2CCc3ccc(C(F)(F)F)cc3C2)CC[C@@H](N[C@@H]2C[C@H](C)c3cc(Br)ccc32)C1 | 137 | – | – | – | – | –
CC(C)[C@]1(C(=O)N2CCc3ccc(C(F)(F)F)cc3C2)CC[C@@H](N[C@@H]2CCc3cc(Br)ccc32)C1 | 2.4 | 1.7 | Active | 714 | – | –
CC(C)[C@]1(C(=O)N2CCc3ccc(C(F)(F)F)cc3C2)CC[C@@H](NC2CCc3ccccc32)C1 (stereo not given in full) | 2.2 | 1 | – | 21 | – | –
Cc1ccc2c(c1)C(N[C@@H]1CC[C@@](C(=O)N3CCc4ccc(C(F)(F)F)cc4C3)(C(C)C)C1)CC2 (stereo not given in full) | 23 | 0.6 | – | – | – | –
CC(C)[C@]1(C(=O)N2CCc3ccc(C(F)(F)F)cc3C2)CC[C@@H](NC2CCc3cc(I)ccc32)C1 (stereo not given in full) | 4.4 | 1.3 | – | 103 | – | –
CC1CC(N[C@@H]2CC[C@@](C(=O)N3CCc4ccc(C(F)(F)F)cc4C3)(C(C)C)C2)c2ccccc21 (stereo not given in full) | 3.4 | 0.7 | – | – | – | –
COc1ccc(OC)c2c1CCC2N[C@@H]1CC[C@@](C(=O)N2CCc3ccc(C(F)(F)F)cc3C2)(C(C)C)C1 (stereo not given in full) | 49 | 0.8 | – | – | – | –
CC(C)[C@]1(C(=O)N2CCc3ccc(C(F)(F)F)cc3C2)CC[C@@H](NC2CCc3cc(-c4ccc(C#N)cc4)ccc32)C1 (stereo not given in full) | 11 | 0.9 | – | – | – | –
CC(C)[C@]1(C(=O)N2CCc3ccc(C(F)(F)F)cc3C2)CC[C@@H](NC2CCc3c(O)cccc32)C1 (stereo not given in full) | 21 | 0.7 | – | – | – | –
CC(C)[C@]1(C(=O)NCc2cc(C(F)(F)F)cc(C(F)(F)F)c2)CC[C@@H](NC2CCc3ccccc32)C1 (stereo not given in full) | – | 0.8 | – | 9.1 | – | –
CC(C)[C@]1(C(=O)N2CCc3ccc(C(F)(F)F)cc3C2)CC[C@@H](N[C@H]2CCc3cc(Br)ccc32)C1 | 24 | 0.8 | Active | 15 | – | –
CC(C)[C@]1(C(=O)N2CCc3ccc(C(F)(F)F)cc3C2)CC[C@@H](NC2CCc3cc(Cl)ccc32)C1 (stereo not given in full) | 1.6 | 1.2 | – | 100 | – | –
CC(C)[C@]1(C(=O)N2CCN(c3cc(C(F)(F)F)ccn3)CC2)CC[C@@H](NC2CCc3ccccc32)C1 (stereo not given in full) | 15 | 0.5 | – | 8.3 | – | –
CC(C)[C@]1(C(=O)N2CCc3ccc(C(F)(F)F)cc3C2)CC[C@@H](NC2CCc3cc(-c4ccccc4)ccc32)C1 (stereo not given in full) | – | – | – | – | 28 | –
COc1cc(-c2ccc3c(c2)CCC3N[C@@H]2CC[C@@](C(=O)N3CCc4ccc(C(F)(F)F)cc4C3)(C(C)C)C2)c(F)cn1 (stereo not given in full) | 12 | 0.8 | – | – | – | –
CC(C)[C@]1(C(=O)N2CCc3ccc(C(F)(F)F)cc3C2)CC[C@@H](N[C@@H]2C[C@@H](C)c3cc(Br)ccc32)C1 | 199 | – | – | – | – | –

— ChEMBL document CHEMBL3414488, “When structure-affinity relationships meet structure-kinetics relationships: 3-((Inden-1-yl)amino)-1-isopropyl-cyclopentane-1-carboxamides as CCR2 antagonists” (Eur J Med Chem, 2015)
